Compounds with a hit are over-represented: about 1.7% of the library has one in this group of screens.
RanGTP-Imp inh = disruptors of Ran-importin-beta complex formation – biochemical, FRET, CFP-Ran, YFP-importin-beta, homogeneous, primary screen; 1.1% of 300,000 active; AID 2216; inhibition, % (no concentration beside the values); cell-free CFP-Ran/YFP-importin-beta FRET ratio;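 active = more than half of the replicate wells show a fall in the fluorescence ratio signal beyond about 16%, limit read from the data, passing the limit was not always enough; inconclusive = exactly half of the replicate wells pass the set limit; inactive = fewer than half of replicates pass the limit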
Vif inh = HIV Vif inhibition; HEK293T cells, Vif self-association by quenched fluorescence, imaging, 24 h; inhibition, % at 7.49 µM; 0.35% of 340,000 active; AID 602346; in the data active = inhibition above about 50%, passing the limit was not always enough; inconclusive = no clear call, values can overlap the other calls; inactive = below about 31%
Runt-SMMHC FRET = inhibitors of human RUNX1 Runt domain binding to CBFb-SMMHC; inhibition, % at 20 µM; 0.74% of 220,000 active; Cerulean-Runt/Venus-CBFb-SMMHC FRET ratio 530/480, 1 h; AID 1434;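 active = mean inhibition across duplicate retests at 20 µM reaching about 50%, limit read from the data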;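 note: inhibitors lower the FRET ratio by blocking Runt binding to CBFb-SMMHC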
Target sequence (Q01196 whole entry, looked up, the tested form may be a part): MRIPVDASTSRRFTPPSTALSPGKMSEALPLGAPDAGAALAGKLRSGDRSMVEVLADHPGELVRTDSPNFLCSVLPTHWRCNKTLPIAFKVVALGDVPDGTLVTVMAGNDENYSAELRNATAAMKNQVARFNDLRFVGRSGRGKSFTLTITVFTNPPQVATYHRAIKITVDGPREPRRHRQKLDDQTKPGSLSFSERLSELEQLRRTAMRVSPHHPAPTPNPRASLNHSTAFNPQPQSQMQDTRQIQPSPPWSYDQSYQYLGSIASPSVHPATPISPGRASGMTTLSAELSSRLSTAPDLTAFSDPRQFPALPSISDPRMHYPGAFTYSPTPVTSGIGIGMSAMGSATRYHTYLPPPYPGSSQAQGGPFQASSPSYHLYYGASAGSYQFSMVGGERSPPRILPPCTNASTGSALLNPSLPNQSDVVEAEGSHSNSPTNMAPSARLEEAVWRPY
Target sequence (Q13951 whole entry, looked up, the tested form may be a part): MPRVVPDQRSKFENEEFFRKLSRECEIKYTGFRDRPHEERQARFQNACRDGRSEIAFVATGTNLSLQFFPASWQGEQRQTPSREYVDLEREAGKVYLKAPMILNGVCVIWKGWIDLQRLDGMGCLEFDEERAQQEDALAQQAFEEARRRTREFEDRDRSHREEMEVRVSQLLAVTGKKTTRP
Rce1 inh = inhibitors of yeast Ras-converting enzyme; yeast membranes, quenched prenylated peptide cleavage fluorescence; calls only; 0.27% of 290,000 active;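 active = fall in fluorescence gain of 50% or more versus controls, with final raw signal at or below 3038400; inconclusive = same 50% fall but final raw signal above 3038400; inactive = fall in fluorescence gain under 50%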
Runt-CBFb FRET = Runt domain-CBFb interaction inhibition. AID 1496. Q01196+Q13951. inhibition, % at 20 µM. Cerulean-Runt/Venus-CBFb FRET ratio 530/480, 1 h. 0.46% of 220,000 active;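 active = inhibition over about 50% at 20 µM in the single-dose screen, limit read from the data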
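Doses: 20 µM compound in 1% DMSO | Material: Cerulean-labeled Runt domain protein | Amount: Each fluorescent fusion protein 100 nM | Schedule: Two 1 h room-temperature incubations shielded from light | Measured by: FRET fluorescence | Evaluation: Loss of energy transfer signal | Controls: Unlabeled CBFb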
RUNX1 CBFb TR = Runt-CBFb binding inhibition | 20% of 480 active | shares compounds with Runt-CBFb FRET | TR-FRET RUNX1 Runt domain-CBFb binding | inhibition, % at 20 µM | AID 1502; in the data active = inhibition above about 40%
YIC FRET counter = counter-screen: alters YIC FRET probe signal; shares compounds with RanGTP-Imp inh; Purified YIC probe, intramolecular FRET ratio YFP/CFP; IC50, µM; 40% of 1,000 active;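 active = fitted half-maximal inhibitory concentration no more than tenfold above the top dose tested; inconclusive = flat fit with 30 to 70% activity, or poor fit; inactive = half-maximal concentration beyond tenfold above the top dose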
Numbers stand for hits; . = inactive; ? = inconclusive; / = not tested or not shown.

SMILES	RanGTP-Imp inh	Vif inh	Runt-SMMHC FRET	Rce1 inh	Runt-CBFb FRET	YIC FRET counter	others
CCc1nc(SCC(=O)O)c(C#N)cc1C	.	.	.	.	.	/
Cc1ccc(CNC(=O)c2cccnc2)cc1	20.9	.	/	.	/	.
O=C(Cc1ccccc1)NNc1c2ccccc2nc2ccccc12	34.2	.	.	.	.	.
COc1ccc(C(=O)O)cc1S(=O)(=O)N(C)C	26.2	.	.	.	.	.
CCOCCCNC(=O)/C(C#N)=C/c1cc(Br)c(O)c(Br)c1	38.4	.	116.3	.	68.1	14.8	RUNX1 CBFb TR=.
Cn1cnc(S(=O)(=O)N2CCN(c3ccc(Cl)cc3)CC2)c1	18	.	/	.	/	.
CCCN1CCc2c(sc(NC(=O)c3ccc(S(=O)(=O)N4CCCC4)cc3)c2C(N)=O)C1	.	/	/	.	/	/
O=c1[nH]c(-[n+]2ccc3ccccc3c2)c(/C=N/N=C(\[O-])c2ccccc2)s1	24.7	.	/	.	/	.
CCOC(=O)c1c(NC(=O)Cc2ccccc2)sc2c1CCN(CC)C2	55	.	/	.	/	.
C=CCn1c(N)c(C(=O)OCCC)c2nc3ccccc3nc21	21.2	.	118.8	.	69.0	.	RUNX1 CBFb TR=.
CC(=O)c1c(N2CCN(c3ccc(F)cc3)CC2)nc(=S)n(Cc2ccccc2)c1C	.	.	.	.	.	/
OCC(Cc1ccccc1)NCc1ccccc1C(F)(F)F (stereo unspecified)	?	.	.	.	.	/
Cc1oc(/N=C/c2ccccc2O)c(C#N)c1C	.	.	.	.	.	/
CCOC(=O)C1=C(N)Oc2ccc3ccccc3c2C1c1ccc(O)c(OC)c1 (stereo unspecified)	29.2	.	/	.	/	.
COc1ccccc1NC(=O)c1cc2ccccc2nc1C	22.6	.	.	.	.	.
COc1ccc(CCN2CC(C(=O)NCc3cn(C)nc3C)CCC2=O)cc1 (stereo unspecified)	/	.	/	/	/	/
CCOC(=O)c1ccc2[nH]cc(C(C)=O)c(=O)c2c1	20.8	.	.	.	.	14
CCOC(=O)c1c(NC(=O)Nc2ccc(F)cc2)sc2c1CCN(C)C2	20	.	.	.	.	.
CCOC(=O)C1CCN(C(=O)COC(=O)c2ccc(=O)n(Cc3ccccc3)n2)CC1	.	.	/	.	/	/
O=C1c2cccc3c(N4CCCCC4)ccc(c23)C(=O)N1c1ccccc1O	.	.	.	.	.	/
O=c1cc(CN2CCN(S(=O)(=O)c3ccc4c(c3)OCCO4)CC2)c2ccc(O)cc2o1	45.6	.	102.5	.	102.5	6.88
CCOC(=O)c1c(NC(=O)C2CC2)sc(C)c1CC	.	.	.	.	.	/
O=C(c1ccc(F)cc1)c1cc2ccc(O)cc2oc1=O	37.2	.	/	.	/	13.4
Cn1cc(/C=C(\C#N)C(=O)Nc2ncc(Cc3cccc(Cl)c3)s2)c2ccccc21	.	/	.	.	.	/
COC(=O)CCS(=O)(=O)c1nc(-c2ccccc2)cc(C(F)(F)F)n1	.	.	.	.	.	/
SMILES	RanGTP-Imp inh	Vif inh	Runt-SMMHC FRET	Rce1 inh	Runt-CBFb FRET	YIC FRET counter	others
CCOc1cc(C(C(=O)NCC2CCCO2)N(C(=O)Cn2nnc3ccccc32)c2ccccc2C(C)=O)ccc1O (stereo unspecified)	.	.	/	.	/	/
CNC(=S)Nc1ccc(C(N)=O)cc1	27	.	.	.	.	.
Cn1c(N/N=C/c2cc3ccccc3nc2Cl)nc2ccccc21	17	.	.	.	.	.
O=C(N/N=C/c1c(O)n(Cc2ccco2)c(=O)[nH]c1=O)c1ccccc1	.	.	.	.	.	/
O=C(c1ccc(F)c(S(=O)(=O)N2CCOCC2)c1)N1CCN(c2ccc(F)cc2)CC1	/	.	/	/	/	/
CC1=NC(Nc2nc(C)c3ccccc3n2)=NC(C)(C)C1	30	.	.	.	.	.
O=C(NNC(=O)c1ccccc1Br)c1cnccn1	/	.	/	/	/	/
COc1cc2cc(C(N)=O)c(N)nc2cc1OC	49	.	79	.	101	10
Cc1ccc(N(CC(=O)NCc2ccc3c(c2)OCO3)C(=O)c2csnn2)cc1	.	.	/	/	/	/
CCOC(=O)C1=C(N)OC2=C(C(=O)CCC2)C1c1ccc(C)s1 (stereo unspecified)	?	.	.	.	.	/
CCc1c(C)nc2ncnn2c1N1CCN(S(=O)(=O)c2ccc(OC)cc2)CC1	.	.	/	.	/	/
CCN1CCc2nc(NC(=O)CC(c3ccccc3)c3ccccc3)sc2C1	31	/	60	.	.	16
CN(CC(=O)NCCc1ccc(F)cc1)Cc1ccccc1	.	.	/	.	/	/
O=S(=O)(Cc1ccc(Cl)cc1)N1CCN(Cc2ccc3c(c2)OCO3)CC1	.	.	.	.	.	/
CC(OC(=O)Cn1[nH]c(=O)c2ccccc2c1=O)C(=O)Nc1ccc(F)cc1Cl (stereo unspecified)	.	.	/	.	/	/
O=C(COC(=O)c1cc(-c2ccc(Cl)s2)nc2ccccc12)NCc1ccco1	.	/	.	.	.	/
NS(=O)(=O)c1cccc(NC(=O)CCCNC(=O)c2ccc(Cl)cc2)c1	.	.	/	.	/	/
CCOC(=O)/C=C1\SCC(=O)N1CC(=O)c1ccc[nH]1	21	.	.	.	/	.
CCOC(=O)Nc1ccc(C)cc1NC(=O)OCC	.	.	.	.	/	/
CC(=O)N1CCc2c(sc(NC(=O)CCS(=O)(=O)c3ccccc3)c2C(N)=O)C1	.	.	/	.	/	/
O=[N+]([O-])c1cccc(-c2n[nH]c(=S)n2-c2ccc(Br)cc2)c1	22.7	.	.	.	.	.
CCc1ccccc1N(CC(=O)NCc1ccco1)C(=O)CCC(=O)Nc1nccs1	21.8	.	/	.	/	.
Cc1sc2ncnc(NCc3cccnc3)c2c1C	36.6	.	.	.	.	.
CCCCn1c(NC(=O)c2ccc(Br)o2)c(S(=O)(=O)c2ccccc2)c2nc3ccccc3nc21	25.4	.	135.7	.	64.0	4.89	RUNX1 CBFb TR=.
CC(=O)N1CCc2c(sc(NC(=O)c3ccc4c(c3)OCCO4)c2C#N)C1	39.0	.	90.4	.	64.6	51.8	RUNX1 CBFb TR=.
Cc1nc(N/N=C/c2ccc(Br)cc2)cc(N2CCOCC2)n1	.	.	/	.	/	/
Cc1ccc(C)c(N2CCN(S(=O)(=O)c3cc4c(cc3Cl)NC(=O)CO4)CC2)c1	.	.	/	.	/	/
COc1ccc([N+](=O)[O-])cc1NC(=O)c1ccc(CN(c2ccc(C)c(C)c2)S(C)(=O)=O)cc1	.	.	.	.	.	/
Nc1nc(CSc2nnnn2-c2ccc(Cl)cc2)nc(N2CCOCC2)n1	20.0	.	.	.	.	.
Cn1c2ccccc2c(=O)c2ccc(F)cc21	35	.	/	.	/	15

Compound activity (PubChem)
